Laboratory results from ChEMBL document CHEMBL1800041, “Bioactive terpenes from Spongia officinalis” (J Nat Prod, 2011).
Calls of active or inactive are those of the source. The rule behind the calls is not given here.

Legend:
Assay type in all cases: functional, organism-based
[1] = system: Escherichia coli; assay: Antibacterial activity against Escherichia coli by broth macrodilution method
Method in brief: (§1)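 Broth macrodilution as in the antifungal test (NCCLS M27-P guideline). The medium was changed to Luria-Bertani (10 g/L Bactotryptone, 5 g/L Bactoyeast, 10 g/L NaCl, pH 7.5), and incubation was at 37 °C for 24 h.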

[2] = system: Candida albicans; assay: Antifungal activity against Candida albicans by broth macrodilution method
Method in brief: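 Broth macrodilution following NCCLS document M27-P guidelines for antifungal susceptibility testing of yeast.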

[3] = system: Staphylococcus aureus; assay: Antibacterial activity against Staphylococcus aureus by broth macrodilution method; method in brief: as §1
[4] = system: Staphylococcus aureus; assay: Antibacterial activity against Staphylococcus aureus at 100 ug/mL by broth macrodilution method

| SMILES | Activity [1] | Activity [2] | Activity [3] | Activity [4] |
| --- | --- | --- | --- | --- |
| C/C(=C\CCc1ccoc1)C[C@H](O)C[C@@H](C)CCCc1ccoc1 | inactive | inactive | inactive |  |
| COC(=O)/C(=C\CC/C(C)=C/CC/C(C)=C/CCc1ccoc1)CC/C=C(\C)C(=O)O | inactive | inactive | inactive |  |
| C/C(=C\CCc1ccoc1)CC/C=C(\C)CCCc1ccoc1 | inactive | inactive | inactive |  |
| C[C@H](CCCc1ccoc1)CC(=O)C[C@@H](C)CCCc1ccoc1 | inactive | inactive | inactive |  |
| C/C(=C\CCc1ccoc1)CC(=O)C[C@@H](C)CCCc1ccoc1 | inactive | inactive | inactive |  |
| C/C(=C\CCc1ccoc1)CC/C=C(\C)CCCC1=CC(=O)OC1 | inactive | inactive | inactive |  |
| COC(=O)/C(C)=C/CC/C(=C/CC/C(C)=C/CC/C(C)=C/CCc1ccoc1)C(=O)O | inactive | inactive |  | Active |
